Screens (PubChem)
APJ antag: APJ receptor antagonism; AID 2521; 0.32% of 330,000 active; P35414; inhibition, % at 20 µM; CHO-K1 APJ beta-arrestin complementation, luminescence;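 active means inhibition above about 40% at 20 µM, limit read from the data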;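 further: cells challenged with 10 nM apelin-13 agonist together with compound; plate controls were apelin-13 plus DMSO wells for no effect and DMSO wells lacking apelin-13 for full effect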
Target sequence (P35414 whole entry, looked up): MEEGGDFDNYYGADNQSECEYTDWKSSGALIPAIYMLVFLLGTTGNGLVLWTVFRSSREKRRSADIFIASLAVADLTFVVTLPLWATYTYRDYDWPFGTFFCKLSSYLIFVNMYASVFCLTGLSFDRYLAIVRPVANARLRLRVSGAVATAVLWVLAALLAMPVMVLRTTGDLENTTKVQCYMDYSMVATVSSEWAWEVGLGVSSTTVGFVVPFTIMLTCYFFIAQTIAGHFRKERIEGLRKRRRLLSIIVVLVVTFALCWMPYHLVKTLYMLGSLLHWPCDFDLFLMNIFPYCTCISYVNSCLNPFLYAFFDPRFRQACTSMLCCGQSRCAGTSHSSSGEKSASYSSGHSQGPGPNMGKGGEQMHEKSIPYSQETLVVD
CCR6 antagonist: blocks CCL20-driven beta-arrestin recruitment at human CCR6. 0.49% of 340,000 active. inhibition, % at 20 µM. CHO-K1 CCR6 PathHunter beta-arrestin, luminescence, CCL20-stimulated. P51684;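 active means compounds whose inhibition of the agonist-driven luminescence signal at 20 µM reaches about 50%, limit read from the data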;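 further: cells stimulated with CCL20 at 14 nM final; plate controls were DMSO with CCL20 for no effect and DMSO without agonist for full effect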
Target sequence (P51684 whole entry, looked up): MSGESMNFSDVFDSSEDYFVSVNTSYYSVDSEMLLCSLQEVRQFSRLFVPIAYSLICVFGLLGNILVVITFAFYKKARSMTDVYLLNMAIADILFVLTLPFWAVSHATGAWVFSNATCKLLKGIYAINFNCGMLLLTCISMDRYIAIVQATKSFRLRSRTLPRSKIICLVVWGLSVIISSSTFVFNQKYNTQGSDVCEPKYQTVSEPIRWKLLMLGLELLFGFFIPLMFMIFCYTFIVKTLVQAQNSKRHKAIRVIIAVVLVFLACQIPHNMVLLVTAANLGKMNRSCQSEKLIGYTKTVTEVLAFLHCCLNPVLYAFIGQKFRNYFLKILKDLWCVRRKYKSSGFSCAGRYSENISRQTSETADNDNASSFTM
HTR2A ag: activates the mouse 5-HT2A serotonin receptor; P35363; CHO-K1 mHTR2A beta-arrestin complementation, luminescence; percent of 30 µM serotonin response; activation, % at 7.6 µM; 0.66% of 360,000 active;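 active means activation above a run cutoff, the mean activation of all tested compounds plus 3 SD, cut at about 14% in these data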;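 further: 0% = plate median of compound wells and 100% = 30 µM serotonin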
CXCR6 inh: CXCR6 (human) receptor inhibition; O00574; CHO-K1 PathHunter CXCR6 beta-arrestin, luminescence; inhibition, % at 20 µM; 0.36% of 360,000 active; in the data active means inhibition above about 34%, passing the limit was not always enough;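 further: antagonist mode with CXCL16 agonist at 10 nM final; 0% = 10 nM CXCL16 with DMSO and 100% = unstimulated wells without agonist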
NTR1 agonist: activates human neurotensin receptor 1; NTR1-U2OS beta-arrestin-GFP spot imaging, agonist mode; activation, % at 20 µM; 0.17% of 330,000 active;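 active means activation at or above 40% of the spot to cytoplasm intensity ratio, with at least 20 cells analyzed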;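 further: 0% = DMSO without peptide and 100% = 100 nM NTR1 peptide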
APJ ag: activates the human apelin receptor APJ | P35414 | CHO-K1 APJ PathHunter beta-arrestin, luminescence; 0% DMSO wells, 100% apelin | activation, % at 20 µM | 0.11% of 330,000 active;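 active means activation more than six SD over the plate average, tested at 20 µM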;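 further: 0% = DMSO alone and 100% = apelin-13 at 10 nM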
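Assay system: engineered CHO-K1 APJ arrestin reporter cells; Amount: 1000 CHO-K1 reporter cells seeded per well; Dosing: one dose, 20 µM compound, 1% DMSO; Times: compound stimulation 90 min at 25 °C, detection 60 min; Measured by: luminescent beta-gal fragment complementation, chemiluminescent substrate; Read-out: APJ–arrestin association signal; Controls: DMSO vs Apelin-13 10 nM.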
CXCR6 confirm: CXCR6 antagonism confirmation, single concentration; AID 602409; 65% of 700 active; inhibition, % at 20 µM; shares compounds with CXCR6 inh; CHO-K1 CXCR6 PathHunter beta-arrestin, luminescence;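 active means mean inhibition over four retests above 40%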;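 further: receptor stimulated with 10 nM CXCL16 agonist; beta-galactosidase fragment complementation upon beta-arrestin recruitment to receptor; plate controls were CXCL16 plus DMSO for no effect and DMSO without CXCL16 for full effect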
OPRM1 ag: OPRM1 agonism in mouse HTR2A counterscreen; U2OS OPRM1 beta-arrestin PathHunter, luminescence; DMSO 0%, DAMGO 9.3 µM 100%; shares compounds with HTR2A ag; 5.3% of 2,300 active; activation, % at 9.3 µM;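 active means mean activation above the mean of DMSO-only wells plus 3 SD, cut at about 0.5% in these data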
m5-HT2A ag conf: mouse HTR2A agonism confirmed | shares compounds with HTR2A ag | CHO-K1 PathHunter beta-arrestin recruitment, luminescence; DMSO 0%, 30 µM serotonin 100% | activation, % at 7.6 µM | 19% of 2,300 active;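 active means mean activation across triplicates above the hit threshold derived in the original primary screen, cut at about 15% in these data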
* hit, by the source's call; . = not tested or not shown. This is a sample that favours compounds with a hit; in the whole collection about 1.5% have one here.

SMILES | APJ antag | CCR6 antagonist | HTR2A ag | CXCR6 inh | NTR1 agonist | APJ ag | OPRM1 ag | m5-HT2A ag conf | others
COc1cc2c(cc1OC)[C@@H](NC(=O)C(C)C)[C@H](OCc1ccccc1)C2 | . | 12.9 | 0.7 | 10.0 | -0.6 | . | . | .
O=C(CCl)Nc1ccccc1C(=O)Nc1ccc2c(c1)OCO2 | -22.2 | 4.1 | 2.0 | -14.1 | 2.2 | 2.0 | . | .
Nc1cccc(Oc2ccc3c(c2)C(=O)N(CC2CCCO2)C3=O)c1 (centres undefined) | 3.5 | 0.0 | 3.5 | -7.2 | 0.9 | -2.5 | . | .
O=C(c1ccc(Br)s1)N1CCN(c2ncccn2)CC1 | -8.8 | 5.7 | -0.1 | 41.4* | -1.0 | -5.2 | . | . | CXCR6 confirm=2.7
Nc1c(Cl)ncnc1N/N=C/c1ccnc2ccccc12 | -0.6 | 4.1 | -0.1 | -0.7 | -0.6 | -0.9 | . | .
CC1CCCCN1CCCNC(=O)c1ccc2nc(N3CCCCC3)sc2c1 (centres undefined) | -3.1 | 8.7 | 17.4* | -0.2 | 0.1 | 2.3 | -0.7 | -5.5
O=C(Nc1ccc(N2CCOCC2)cc1)C1CC1 | -10.6 | -12.7 | -0.2 | -7.0 | -1.7 | -2.7 | . | .
COC1=C/C(=C/c2c(O)c(C#N)c3ccccn23)C=CC1=O | 33.5 | 55.7* | 20.4* | 32.0 | 0.3 | -4.5 | -0.6 | -7.5
C[C@@H]1CCCCCCCCC(=O)OCCN(C(=O)OC(C)(C)C)[C@H](C)CCCCCCCCC(=O)OCCN(C(=O)OC(C)(C)C)[C@H](C)CCCCCCCCC(=O)OCCN1C(=O)OC(C)(C)C | 12.1 | 20.4 | . | . | 0.5 | -2.8 | . | .
CCN(C[C@H]1N[C@@](C)(C(=O)OC)[C@H]2C(=O)N(C)C(=O)[C@@H]12)C(=O)Nc1ccc(Cl)cc1 | 14.3 | 2.4 | 37.0* | 1.9 | -0.1 | -1.0 | -0.1 | -0.6
CCCC(=O)N1CC2(C)CN(C(=O)CCC)CC(CCC)(C1)C2=O | 20.3 | 8.5 | 15.5* | 1.7 | 0.8 | 1.3 | -0.6 | -4.1
CCOc1ccc(NCC(=O)N/N=C/C=C/c2ccccc2)cc1 | 3.9 | 11.2 | 2.4 | -0.9 | -1.3 | -1.4 | . | .
COc1cc(NC(=O)c2ccc([N+](=O)[O-])cc2)c(OC)cc1NC(=O)CC(C)C | -27.0 | 1.8 | 1.6 | 0.9 | -1.2 | 0.9 | . | .
Cc1c(Cl)cccc1NC(=O)CNC(=O)Cc1c[nH]c2ccccc12 | 4.0 | -0.6 | 8.1 | 2.7 | -1.4 | -3.2 | . | .
O=C(NCc1ccccn1)C(F)(F)C(F)(F)C(=O)NCc1ccccn1 | -16.4 | 10.3 | 14.9* | -1.1 | -2.4 | 6.6 | -0.5 | -2.8
CCOC(=O)C(=O)NC1CC=CCC1c1ccc2c(c1)OCO2 (centres undefined) | . | -0.7 | 4.1 | 2.4 | . | . | . | .
O=C(CSc1nccn1-c1ncc(C(F)(F)F)cc1Cl)c1ccc(Br)cc1 | 11.9 | 73.9* | -1.1 | 80.3* | 5.6 | -4.6 | . | . | CXCR6 confirm=-0.7
COc1ccccc1OCCSc1nc2ccccc2n1CC(O)CO (centres undefined) | 6.2 | -3.4 | -0.8 | -3.6 | -0.5 | 4.2 | . | .
CCOC(=O)C1(Cc2cccc(OC)c2)CCCN(C(=O)CCN2CCCO2)C1 (centres undefined) | 4.2 | 2.5 | -6.3 | -2.3 | -1.0 | 6.9 | . | .
O=C(O)c1cccc(S(=O)(=O)Nc2ccccc2Oc2ccccc2)c1 | . | . | -0.3 | -0.5 | . | . | . | .
COc1ccc(-c2cnc3c(NC=O)cc(-c4ccc(C(=O)N5CCOCC5)cc4)cn23)cc1OC | . | . | 17.2* | 2.6 | . | . | -0.6 | 2.1
CCCCC(=O)NC(=S)NNC(=O)c1ccc(OC)cc1 | 39.8 | 69.0* | -4.9 | 46.5* | -1.3 | -2.3 | . | . | CXCR6 confirm=48.1*
CCOC(=O)c1c(N)sc(C(O)(C(F)(F)F)C(F)(F)F)c1-c1ccccc1 | -10.8 | -7.3 | 6.0 | 3.2 | 3.1 | 2.9 | . | .
COc1ccc(C(=O)NCCSc2ccccc2)cc1OC | -9.6 | -7.7 | -2.5 | -0.9 | 1.7 | -0.3 | . | .
CO[C@H]1CN(C)C(=O)c2ccc(NC(=O)c3ccc4c(c3)OCO4)cc2OC[C@H](C)N(CC2CC2)C[C@@H]1C | . | . | -3.6 | . | . | . | . | .
SMILES | APJ antag | CCR6 antagonist | HTR2A ag | CXCR6 inh | NTR1 agonist | APJ ag | OPRM1 ag | m5-HT2A ag conf | others
CCN(CC)c1ccc(NC(=O)C2=CCN(S(=O)(=O)c3ccc(F)cc3)CC2)c(C)c1 | -1.7 | 11.1 | 16.7* | -1.7 | 6.7 | -5.9 | -0.6 | -6.1
COc1cccc(CN2CCCN(S(=O)(=O)c3ccc(Br)cc3)CC2)c1 | 10.9 | 22.1 | 28.8* | -5.0 | -6.1 | -2.3 | -0.4 | 5.4
CCc1nnc(NC(=O)c2cc(-c3ccncc3)nc3ccccc23)s1 | -13.1 | -2.8 | 4.0 | 47.4* | 0.3 | -1.3 | . | . | CXCR6 confirm=29.0
COc1ccc(OC)c(-c2cc(C(=O)N3CCN(c4ccccc4)CC3)no2)c1 | -3.6 | 4.1 | 27.4* | 7.8 | 6.2 | -1.6 | -0.5 | -5.3
CCOC(=O)C1=CC[C@@H](c2ccccc2C(F)(F)F)N(S(=O)(=O)c2ccc(C)cc2)[C@H]1c1ccc(C#N)cc1 | . | . | 17.5* | 0.0 | . | . | -0.5 | -3.0
CCc1ccccc1NC(=O)C1CCCN1C(=O)Nc1ccc(C)cc1 (centres undefined) | 6.4 | 6.9 | 3.5 | -1.5 | -1.0 | -2.8 | . | .
Cc1ccc(-c2cc(C(F)(F)F)nn2-c2ccc(S(N)(=O)=O)cc2)cc1 | -8.3 | 14.6 | 19.7* | 1.5 | 9.0 | 9.4 | 1.1* | 25.3*
O=C(C=P(c1ccccc1)(c1ccccc1)c1ccccc1)c1ccccc1-c1ccccc1C(=O)C=P(c1ccccc1)(c1ccccc1)c1ccccc1 | . | 88.4* | -1.7 | 70.6* | . | . | . | . | CXCR6 confirm=39.0
C=CCN(CC=C)C(=S)NC(=O)c1ccc(C)c(Br)c1 | 31.9 | 46.4 | -7.1 | 48.9* | 4.6 | -2.9 | . | . | CXCR6 confirm=54.4*
CCCn1nc(C(=O)OCC(=O)NC(C)c2ccccc2)c2ccccc2c1=O (centres undefined) | -7.4 | 6.2 | 0.4 | 3.3 | 2.6 | -1.5 | . | .
O=C(NC1CCN(C(=O)Nc2ccc(F)cc2)CC1)c1ccccc1F | 7.9 | -0.4 | -4.4 | 6.8 | 0.5 | -2.2 | . | .
C=C1CC2C3CC[C@@]4(OCOC45COCO5)[C@@]3(C)C(O)CC2[C@@]2(C)CCC(=O)C=C12 (some centres undefined) | -4.5 | 2.9 | 14.7* | -11.0 | 3.8 | 4.6 | -0.6 | -1.0
O=C(c1cccc([N+](=O)[O-])c1)N1CCCC(C(=O)N2CCN(c3ccccc3)CC2)C1 (centres undefined) | -9.8 | -3.3 | 0.6 | 2.9 | 0.4 | -5.3 | . | .
CN(C)C(=O)CCc1ccc2c3c([nH]c2c1)[C@]1(CCC2CCCC2)[C@@H](C(=O)N2CCOCC2)C[C@H](CC(=O)NC(C)(C)C)C(=O)N1CC3 | . | 17.6 | 6.5 | 11.9 | 1.9 | . | . | .
COc1ccc(OC)c(CN2CCN(C(=O)c3ccco3)CC2)c1 | -0.6 | 13.3 | 16.4* | 3.7 | 0.0 | -1.4 | 1.2* | 33.8*
C#CCOC(=O)CCCC(=O)Nc1ccccc1OC | -2.9 | -3.7 | 18.2* | 1.8 | -1.8 | 0.1 | -0.2 | -0.2
